Assay results as given in ChEMBL document CHEMBL1130207, “Structure-activity relationships for acridine-substituted analogues of the mixed topoisomerase I/II inhibitor N-[2-(dimethylamino)ethyl]acridine-4-carboxamide” (J Med Chem, 1997).

Columns and labels:
[1] = test system: Jurkat; assay: Inhibitory concentration required to reduce human Jurkat leukemia (JLC sensitive, wild type) cell number to 50% of control cultures; assay type: functional, cell-based
[2] = test system: LLTC cell line; assay: Inhibitory concentration required to reduce Lewis lung carcinoma cell number to 50% of control cultures; assay type: functional, cell-based; settings: Mus musculus
How it was run: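 Lewis lung carcinoma cells seeded at 10³ per well and exposed to drug for 4 days. Growth read by sulforhodamine assay; IC50 is the drug concentration (nM) that cuts cell number to 50% of control cultures. Value is the mean of at least two independent determinations done in duplicate; coefficient of variation 7.9–8.5%.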

[3] = test system: P388; assay: Inhibitory concentration required to reduce murine p388 leukemia cell number to 50% of control cultures; assay type: functional, cell-based; settings: Mus musculus
[4] = test system: Jurkat; assay: Ratio of IC50 of mutant Jurkat leukemia (JLD) to the IC50 of Jurkat leukemia (JLC sensitive, wild type); assay type: functional, Homo sapiens
How it was run: (§1)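 Jurkat lines were each plated at 3.75 × 10³ per well and grown 4 days with drug: parental JL_C, amsacrine-resistant JL_A and doxorubicin-resistant JL_D. Growth was read by sulforhodamine assay. IC50 is the concentration giving 50% of control cell number. Ratio is IC50 in JL_A or JL_D divided by IC50 in JL_C.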

[5] = test system: Jurkat; assay: Ratio of IC50 of Jurkat leukemia amsacrine (JLA) to the IC50 of Jurkat leukemia (JLC sensitive, wild type); assay type: functional, Homo sapiens; how it was run: as §1

IC50 [1] [nM]	IC50 [2] [nM]	IC50 [3] [nM]	SMILES	Ratio [4]	Ratio [5]
919	258	120	CN(C)CCNC(=O)c1cccc2cc3c(Cl)cccc3nc12	1.3	1.25
1420	452	340	CN(C)CCNC(=O)c1cccc2cc3cccnc3nc12	1.2	1.1
111	36	26	COc1cccc2cc3cccc(C(=O)NCCN(C)C)c3nc12	5.6	4.9
756	447	87	CN(C)CCNC(=O)c1cccc2cc3cc(Br)ccc3nc12	1	0.8
–	36	6.5	CN(C)CCNC(=O)c1cccc2cc3cccc(Cl)c3nc12	–	4.2
1660	706	250	CN(C)CCNC(=O)c1cccc2cc3cccc(-c4ccccc4)c3nc12	1.4	1.55
212	272	260	CN(C)CCNC(=O)c1cccc2cc3ccc(N(C)C)cc3nc12	0.85	0.6
46	5.6	6.4	Cc1cccc2cc3cccc(C(=O)NCCN(C)C)c3nc12	4.8	4.6
4390	4590	6300	CN(C)CCNC(=O)c1cccc2cc3cc(C(C)(C)C)ccc3nc12	1.2	1.1
27	5.3	8	CN(C)CCNC(=O)c1cccc2c(N)c3ccccc3nc12	6.1	4.6
2480	1680	1100	CN(C)CCNC(=O)c1cccc2cc3cc(N(C)C)ccc3nc12	1.8	1.8
580	281	160	COc1ccc2cc3cccc(C(=O)NCCN(C)C)c3nc2c1	1.1	1.1
6390	5950	8600	CN(C)CCNC(=O)c1cccc2cc3cc(C(F)(F)F)ccc3nc12	1	0.8
1060	372	250	Cc1cccc2nc3c(C(=O)NCCN(C)C)cccc3cc12	1.05	0.95
446	230	160	CN(C)CCNC(=O)c1cccc2cc3ccc(Br)cc3nc12	1.1	0.9
625	176	96	Cc1ccc2cc3cccc(C(=O)NCCN(C)C)c3nc2c1	1.5	1.3
508	469	170	CN(C)CCNC(=O)c1cccc2cc3cc(O)ccc3nc12	3	2.5
1120	2830	890	CN(C)CCNC(=O)c1ccc2nc3c(C(=O)NCCN(C)C)cccc3cc2c1	1	0.6
75	17	18	CN(C)CCNC(=O)c1cccc2cc3cccc(C(F)(F)F)c3nc12	5	4.4
1350	735	330	Cc1ccc2nc3c(C(=O)NCCN(C)C)cccc3cc2c1	1.1	1

IC50 [1] [nM]	IC50 [2] [nM]	IC50 [3] [nM]	SMILES	Ratio [4]	Ratio [5]
103	21	14	CN(C)CCNC(=O)c1cccc2cc3cccc(F)c3nc12	5.6	4.5
455	122	49	CN(C)CCNC(=O)c1cccc2cc3ccc(F)cc3nc12	1.9	1.5
1840	346	240	CCc1ccc2nc3c(C(=O)NCCN(C)C)cccc3cc2c1	1.85	1.55
26	6.2	3.8	CN(C)CCNC(=O)c1cccc2cc3cccc(Br)c3nc12	4.9	3.8
436	161	150	Cc1c2ccccc2nc2c(C(=O)NCCN(C)C)cccc12	1	0.85
397	156	125	CN(C)CCNC(=O)c1cccc2cc3ccc(Cl)cc3nc12	1.3	1.1
7000	5820	3700	CC(C)c1ccc2nc3c(C(=O)NCCN(C)C)cccc3cc2c1	1.2	0.9
753	469	250	CN(C)CCNC(=O)c1cccc2cc3cc(Cl)ccc3nc12	1	0.8
5710	4130	1200	CN(C)CCNC(=O)c1cccc2cc3cccc(N(C)C)c3nc12	0.9	0.85
137	20	18	CCc1cccc2cc3cccc(C(=O)NCCN(C)C)c3nc12	4.4	4.1
2500	832	650	CC(C)c1cccc2cc3cccc(C(=O)NCCN(C)C)c3nc12	1	1
424	158	55	CN(C)CCNC(=O)c1cccc2cc3cc(F)ccc3nc12	2.1	1.8
240	168	94	CN(C)CCNC(=O)c1cccc2cc3cc(-c4ccccc4)ccc3nc12	6.5	3
1350	1750	1130	CN(C)CCNC(=O)c1cccc2cc3ccc(C(F)(F)F)cc3nc12	1	0.9
1590	810	580	COc1ccc2nc3c(C(=O)NCCN(C)C)cccc3cc2c1	1.1	1
2700	1200	4100	CN(C)CCNC(=O)c1cccc2c(-c3ccccc3)c3ccccc3nc12	1.1	0.8
580	189	98	CN(C)CCNC(=O)c1cccc2cc3ccccc3nc12	2.3	1.9
37	12	20	COc1cc(NS(C)(=O)=O)ccc1Nc1c2ccccc2nc2ccccc12 [AMSACRINE]	73.7	84.9
9.6	22	15	COc1cccc2c1C(=O)c1c(O)c3c(c(O)c1C2=O)C[C@@](O)(C(=O)CO)C[C@@H]3O[C@H]1C[C@H](N)[C@H](O)[C@H](C)O1 [DOXORUBICIN]	12.7	4.39
